The record followed here is ChEMBL document CHEMBL4732057, “Design, synthesis and biological evaluation of second-generation benzoylpiperidine derivatives as reversible monoacylglycerol lipase (MAGL) inhibitors” (Eur J Med Chem, 2021).

One experiment concerns Caov-3 cell line. Description: Antiproliferative activity against human CAOV3 cells as reduction in cell growth measured after 96 hrs by Celltiter-glo luminescent assay. The conditions noted are these: Caov-3, 96 h. Format: functional, cell-based. The method in brief: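 Cell lines kept at 37 °C, 5% CO2; 5 × 10^2 cells per well, compound added the day after seeding at 200 to 0.02 µM. Viability read after 96 h by CellTiter-Glo luminescence. IC50 from logistic dose-response curves, in triplicate; error bars are SD.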
For orientation: ATP-based viability assays read luminescence as a measure of living cells.

The nature of experiment [1]: Antiproliferative activity against human PDAC-3 cells assessed as inhibition of cell growth incubated for 72 hrs by SRB assay. The settings on record: PDAC-3, 72 h. The experiment is classed as functional, cell-based. In short, it runs like this:
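Primary patient-derived PDAC-3 cells, cultured under 20 passages in RPMI-1640 with 10% NBCS. Compounds dissolved in DMSO and tested at 8 concentrations, 156.25 to 20 000 nM. Growth read by sulforhodamine-B assay.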
(The SRB assay estimates cell density from bound dye.)

Experiment [2] concerns the target T1, Monoglyceride lipase (Homo sapiens) (UniProt Q99685).
T1 sequence (whole entry): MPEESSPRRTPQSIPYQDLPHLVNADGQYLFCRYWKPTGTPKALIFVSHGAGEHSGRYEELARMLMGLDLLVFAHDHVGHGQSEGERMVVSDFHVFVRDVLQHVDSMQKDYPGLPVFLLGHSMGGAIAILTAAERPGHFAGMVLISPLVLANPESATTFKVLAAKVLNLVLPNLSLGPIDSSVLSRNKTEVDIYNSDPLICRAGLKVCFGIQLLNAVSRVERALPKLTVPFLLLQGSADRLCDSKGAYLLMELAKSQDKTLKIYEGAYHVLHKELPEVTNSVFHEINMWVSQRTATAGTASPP
Description: Reversible inhibition of human recombinant MAGL using 4-nitrophenylacetate as substrate at 2 uM preincubated with enzyme for 60 mins followed by 40X dilution and 15 mins later incubated with substrate by microplate reader assay. The conditions noted are these: time 75.0 min. The method in brief:
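MAGL (880 ng) incubated 60 min at room temperature with compound at 2 µM in Tris pH 7.2, then diluted 40-fold in buffer. After 15 min, 4-NPA 500 µM stock added and activity read as in the main assay. Compared with 2000 nM and 50 nM undiluted; triplicates of two experiments.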

A further experiment concerns the target Cannabinoid receptor 2 (Homo sapiens, UniProt P34972). Kind of experiment: Displacement of [3H]CP55940 from human CB2 receptor incubated for 90 mins by radioligand binding assay. In short, it runs like this:
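Membranes expressing hCB1 or hCB2 in 50 mM Tris-HCl, 2.5 mM EDTA, 5 mM MgCl2, 0.5% BSA, pH 7.4, incubated with compound and 0.5 nM [3H]CP55,940 for 90 min at 30 °C. Nonspecific binding with 10 µM […]; filtered and counted. Screening at 10 µM; two experiments in triplicate.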
(In general: Displacement assays read how much labelled ligand stays bound in the presence of the test substance.)

The target in experiment [3] is T2, Lysophosphatidylserine lipase ABHD12 (Homo sapiens) (UniProt Q8N2K0).
T2 sequence (whole entry): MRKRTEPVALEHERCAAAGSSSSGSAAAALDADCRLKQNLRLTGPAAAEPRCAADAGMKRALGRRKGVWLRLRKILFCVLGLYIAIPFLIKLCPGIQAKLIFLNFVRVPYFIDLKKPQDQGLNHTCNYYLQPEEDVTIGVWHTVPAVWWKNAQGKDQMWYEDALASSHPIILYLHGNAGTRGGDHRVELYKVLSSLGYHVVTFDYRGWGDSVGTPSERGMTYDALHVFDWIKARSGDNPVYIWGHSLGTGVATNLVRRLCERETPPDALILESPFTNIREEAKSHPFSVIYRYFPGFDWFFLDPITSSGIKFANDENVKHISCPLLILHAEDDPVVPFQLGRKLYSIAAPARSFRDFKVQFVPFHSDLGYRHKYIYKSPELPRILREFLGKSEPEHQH
Description: Inhibition of human ABHD12 expressed in HEK293 cells using [3H]2-OG as substrate at 10 uM preincubated for 30 mins followed by substrate addition and measured after 5 mins by liquid scintillation spectroscopy. The experiment is classed as cell-based. The settings on record: time 35.0 min. In short, it runs like this: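 Homogenate (40 µg) of HEK293 cells stably transfected with human ABHD6 or ABHD12, preincubated with compound 30 min at 37 °C in […], 0.1% BSA, pH 7.6. 2-OG 10 µM added for 5 min at 37 °C. Stopped with CHCl3:MeOH; aqueous tritium counted; blanks and nontransfected HEK293 hydrolysis subtracted. Screening at 10 µM.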

Experiment [4] addresses T3, Monoglyceride lipase (Mus musculus) (UniProt O35678).
T3 sequence (whole entry): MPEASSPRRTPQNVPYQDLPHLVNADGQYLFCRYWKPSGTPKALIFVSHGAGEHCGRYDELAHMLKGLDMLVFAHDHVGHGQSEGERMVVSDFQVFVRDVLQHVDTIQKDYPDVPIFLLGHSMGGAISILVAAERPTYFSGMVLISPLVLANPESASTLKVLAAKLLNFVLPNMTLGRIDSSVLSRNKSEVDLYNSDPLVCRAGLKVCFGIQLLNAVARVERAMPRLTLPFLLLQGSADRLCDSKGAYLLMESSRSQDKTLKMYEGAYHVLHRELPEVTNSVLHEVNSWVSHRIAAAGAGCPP
Kind of experiment: Inhibition of MAGL in mouse brain membrane preincubated for 25 mins followed by TAMRA-FP labeling addition and measured after 5 mins by competitive ABPP based analysis. Format: cell membranes. The settings on record: time 30.0 min. In short, it runs like this:
(§1)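 Mouse brain membranes, 4 mg/mL in PBS, preincubated 25 min at 25 °C with compound at 10 µM or a range of concentrations. Labelled 5 min with TAMRA-FP at 125 nM final. Proteins resolved on 11% SDS-PAGE and scanned for fluorescence.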

Experiment [5] concerns the target T4, Lysophosphatidylserine lipase ABHD12 (Mus musculus) (UniProt Q99LR1).
T4 sequence (whole entry): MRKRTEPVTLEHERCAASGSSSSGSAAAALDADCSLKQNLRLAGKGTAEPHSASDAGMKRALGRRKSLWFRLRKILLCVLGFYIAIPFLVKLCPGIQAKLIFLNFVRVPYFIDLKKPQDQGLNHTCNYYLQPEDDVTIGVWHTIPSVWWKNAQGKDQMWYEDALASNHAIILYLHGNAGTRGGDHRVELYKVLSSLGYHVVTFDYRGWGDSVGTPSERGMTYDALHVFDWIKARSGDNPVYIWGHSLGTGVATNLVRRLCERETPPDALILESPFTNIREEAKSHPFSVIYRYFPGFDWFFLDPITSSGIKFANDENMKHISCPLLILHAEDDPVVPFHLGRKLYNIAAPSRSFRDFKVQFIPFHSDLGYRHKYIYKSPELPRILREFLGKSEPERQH
Description: Inhibition of ABHD12 in mouse brain membrane up to 30 uM preincubated for 25 mins followed by TAMRA-FP labeling addition and measured after 5 mins by competitive ABPP based analysis. Format: cell membranes. The settings on record: dose microM <=30, time 30.0 min. The method in brief: as §1

SMILES strings stand for the structures. Active and inactive are the calls of the source. The calls are words filed in the database; no cut-off is given here.

One may read the IC50 as the concentration at which inhibition is half-maximal. Usually inhibition stands for the percentage by which the read-out fell short of the control.

Cannabinoid receptor 2, sequence (P34972 whole entry): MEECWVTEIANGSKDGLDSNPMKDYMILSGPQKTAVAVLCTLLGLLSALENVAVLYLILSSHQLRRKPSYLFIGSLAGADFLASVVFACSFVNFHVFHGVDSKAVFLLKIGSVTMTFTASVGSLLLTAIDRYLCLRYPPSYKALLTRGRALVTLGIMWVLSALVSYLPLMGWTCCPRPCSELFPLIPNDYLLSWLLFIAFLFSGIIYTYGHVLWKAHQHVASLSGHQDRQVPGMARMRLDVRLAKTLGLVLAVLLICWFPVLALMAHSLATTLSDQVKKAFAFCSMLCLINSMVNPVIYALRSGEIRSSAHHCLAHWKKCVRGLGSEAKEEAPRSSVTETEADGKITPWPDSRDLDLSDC

With `O=C(c1ccc(Cc2ccccc2)cc1)C1CCN(C(=O)c2cc(O)c(F)cc2F)CC1`, the IC50 with Caov-3 cell line was 44 µM; in experiment [1], 12 µM; at Cannabinoid receptor 2 it was over 10 µM. Further, in experiment [2], the inhibition entry is “Active”. For the same molecule, the inhibition in experiment [3] is 28%; in experiment [4], “Dose-dependent effect”. Also, the inhibition entry in experiment [5] was “inactive”.

On to `O=C(c1ccc(Cc2ccccc2)cc1)C1CCN(C(=O)c2cc(O)ccc2F)CC1`, for which the results for the IC50 (with Caov-3 cell line; in experiment [1]; on Cannabinoid receptor 2) were 70 µM, 12.5 µM and over 10 µM, respectively. In addition, in experiment [2], the inhibition entry was “Active”. Also, the inhibition was 20% in experiment [3] and “Dose-dependent effect” in experiment [4]. In addition, the inhibition result in experiment [5] is “inactive”.

For the molecule `O=C(c1ccc(Sc2ccccc2)cc1)C1CCN(C(=O)c2cc(O)c(F)cc2F)CC1`, the values for the IC50 (in the experiment on Caov-3 cell line; in experiment [1]; at Cannabinoid receptor 2) were 42 µM, 14.6 µM and over 10 µM, respectively. In experiment [2], the inhibition entry was “Active”. Besides, the inhibition was 27% in experiment [3] and “Dose-dependent effect” in experiment [4]. Also, the inhibition result in experiment [5] was “inactive”.

Turning to `O=C(c1ccc(Sc2ccccc2)cc1)C1CCN(C(=O)c2cc(O)ccc2F)CC1`, the IC50 is 34 µM with Caov-3 cell line, 9.28 µM in experiment [1] and over 10 µM on Cannabinoid receptor 2. In addition, in experiment [2], the inhibition entry was “Active”. Moreover, the inhibition in experiment [3] is 26%; in experiment [4], “Dose-dependent effect”. Further, the inhibition result in experiment [5] is “inactive”.
